Test results reported in ChEMBL document CHEMBL3734738, “A structure-activity relationship of non-peptide macrocyclic histone deacetylase inhibitors and their anti-proliferative and anti-inflammatory activities” (Bioorg Med Chem, 2015).

How the values were obtained:
[1] = target: T1, Protein deacetylase HDAC6 (Homo sapiens, UniProt Q9UBN7); assay: Inhibition of recombinant HDAC6 (unknown origin) expressed in Escherichia coli BL21(DE3) after 60 mins using trichostatin A by label-free mass spectrometry-based SAMDI assay
T1 sequence (Q9UBN7 whole entry): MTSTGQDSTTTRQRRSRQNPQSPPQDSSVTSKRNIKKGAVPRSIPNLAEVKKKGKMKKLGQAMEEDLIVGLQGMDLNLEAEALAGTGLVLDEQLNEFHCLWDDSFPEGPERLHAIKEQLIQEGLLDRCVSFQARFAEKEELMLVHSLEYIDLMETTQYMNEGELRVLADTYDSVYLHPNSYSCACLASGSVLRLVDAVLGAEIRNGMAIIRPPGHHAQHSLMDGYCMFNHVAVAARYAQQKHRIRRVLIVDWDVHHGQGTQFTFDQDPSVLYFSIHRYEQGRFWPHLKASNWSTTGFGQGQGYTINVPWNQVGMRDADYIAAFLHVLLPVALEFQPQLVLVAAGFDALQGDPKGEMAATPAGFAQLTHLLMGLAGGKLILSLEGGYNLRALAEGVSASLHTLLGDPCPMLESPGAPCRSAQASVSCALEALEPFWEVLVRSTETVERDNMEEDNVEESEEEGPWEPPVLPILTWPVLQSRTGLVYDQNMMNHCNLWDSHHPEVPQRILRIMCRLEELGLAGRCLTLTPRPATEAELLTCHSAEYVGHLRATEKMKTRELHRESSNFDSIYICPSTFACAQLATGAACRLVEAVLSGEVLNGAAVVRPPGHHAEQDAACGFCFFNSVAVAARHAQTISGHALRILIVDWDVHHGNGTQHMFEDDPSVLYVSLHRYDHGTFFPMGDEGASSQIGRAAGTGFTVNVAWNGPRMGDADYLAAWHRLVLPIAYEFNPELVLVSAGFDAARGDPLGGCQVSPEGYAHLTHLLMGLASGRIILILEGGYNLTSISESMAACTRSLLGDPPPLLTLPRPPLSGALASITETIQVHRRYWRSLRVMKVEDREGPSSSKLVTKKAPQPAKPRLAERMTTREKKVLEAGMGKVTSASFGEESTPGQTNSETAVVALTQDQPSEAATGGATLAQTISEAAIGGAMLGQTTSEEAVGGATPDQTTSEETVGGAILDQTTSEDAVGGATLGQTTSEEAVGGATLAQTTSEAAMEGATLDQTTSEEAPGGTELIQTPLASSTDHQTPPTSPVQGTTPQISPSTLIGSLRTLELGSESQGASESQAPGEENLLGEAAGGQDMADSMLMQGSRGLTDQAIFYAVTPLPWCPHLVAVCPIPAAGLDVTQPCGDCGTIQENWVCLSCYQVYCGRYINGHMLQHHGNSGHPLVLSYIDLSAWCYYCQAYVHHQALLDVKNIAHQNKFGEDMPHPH

[2] = target: T2, Histone deacetylase 8 (Homo sapiens, UniProt Q9BY41); assay: Inhibition of recombinant HDAC8 (unknown origin) expressed in Escherichia coli BL21(DE3) after 60 mins using trichostatin A by label-free mass spectrometry-based SAMDI assay
T2 sequence (Q9BY41 whole entry): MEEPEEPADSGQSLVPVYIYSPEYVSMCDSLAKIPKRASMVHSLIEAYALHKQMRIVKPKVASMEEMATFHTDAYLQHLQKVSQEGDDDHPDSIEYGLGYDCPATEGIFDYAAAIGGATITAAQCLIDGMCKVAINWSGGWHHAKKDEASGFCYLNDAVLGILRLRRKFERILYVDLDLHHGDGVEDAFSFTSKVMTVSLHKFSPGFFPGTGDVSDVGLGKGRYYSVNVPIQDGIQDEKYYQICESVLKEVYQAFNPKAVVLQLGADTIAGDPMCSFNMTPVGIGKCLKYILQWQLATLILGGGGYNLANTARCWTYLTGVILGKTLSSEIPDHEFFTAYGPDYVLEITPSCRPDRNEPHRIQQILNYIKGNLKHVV

[3] = test system: A549; assay: Cytotoxicity against human A549 cells after 72 hrs by MTS assay; format: functional, cell-based; conditions: a549
Outline: (§1)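 Cells kept in DMEM with 10% FBS and 1% penicillin-streptomycin, seeded in 96-well plates for 24 h, then exposed to a range of drug concentrations for 72 h at 0.1% DMSO; viability read by MTS assay per manufacturer's protocol.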

[4] = target: Histone deacetylase 1 (Homo sapiens, UniProt Q13547); assay: Inhibition of recombinant HDAC1 (unknown origin) expressed in Escherichia coli BL21(DE3) after 60 mins using trichostatin A by label-free mass spectrometry-based SAMDI assay
Chain of Histone deacetylase 1 (Q13547 whole entry): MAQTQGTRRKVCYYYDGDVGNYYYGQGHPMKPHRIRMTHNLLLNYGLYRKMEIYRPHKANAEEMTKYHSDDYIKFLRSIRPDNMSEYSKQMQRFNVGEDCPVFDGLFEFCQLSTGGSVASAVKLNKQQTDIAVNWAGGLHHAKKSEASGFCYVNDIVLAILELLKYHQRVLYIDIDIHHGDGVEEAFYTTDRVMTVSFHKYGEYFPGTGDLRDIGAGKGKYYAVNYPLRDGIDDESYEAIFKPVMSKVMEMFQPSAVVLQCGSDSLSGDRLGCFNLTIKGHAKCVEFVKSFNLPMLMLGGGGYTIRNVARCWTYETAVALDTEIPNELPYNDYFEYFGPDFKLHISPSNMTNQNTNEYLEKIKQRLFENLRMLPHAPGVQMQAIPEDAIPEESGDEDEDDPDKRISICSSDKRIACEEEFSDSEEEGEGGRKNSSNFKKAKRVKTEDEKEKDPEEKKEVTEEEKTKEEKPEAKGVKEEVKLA

[5] = test system: MCF7; assay: Cytotoxicity against human MCF7 cells after 72 hrs by MTS assay; format: functional, cell-based; conditions: mcf7; outline: as §1
[6] = Inhibition of NTHi-induced NF-kappaB activation in human BEAS-2B cells treated 1 hr before NTHi stimulation measured after 5 hrs by luciferase assay; format: cell-based; conditions: Homo sapiens, BEAS-2B; read-out: IC50
[7] = species on record: Homo sapiens; conditions: at 1 µM

SMILES	IC50 [1] [nM]	IC50 [2] [nM]	IC50 [4] [nM]	IC50 [3]	IC50 [5]	IC50 [6] [nM]	Imax [7] [%]
CC[C@@H]1OC(=O)[C@H](C)[C@@H](O[C@@H]2C[C@](C)(OC)[C@@](O)(CN(C)Cc3ccc(-c4cn(CCCCCC(=O)NO)nn4)cc3)[C@@H](C)O2)[C@@H](C)[C@@H](O[C@@H]2O[C@H](C)C[C@H](N(C)C)[C@H]2O)[C@](C)(O)C[C@@H](C)CN(C)[C@H](C)[C@@H](O)[C@]1(C)O	31.9	786	203	–	–	368	46.1
CC[C@@H]1OC(=O)[C@H](C)[C@@H](O[C@@H]2C[C@](C)(OC)[C@H](O)[C@@H](C)O2)[C@@H](C)[C@@H](O[C@@H]2O[C@H](C)C[C@H](N(C)Cc3ccccc3-c3cn(CCCCCCC(=O)NO)nn3)[C@H]2O)[C@](C)(O)C[C@@H](C)CN(C)[C@H](C)[C@@H](O)[C@]1(C)O	30.9	1280	923	Not Active	Not Active	–	–
CC[C@H]1OC(=O)[C@@H](C)[C@H](O[C@H]2C[C@@](C)(OC)[C@@H](O)[C@H](C)O2)[C@H](C)[C@H](O[C@H]2O[C@@H](C)C[C@@H](N(C)Cc3ccc(-c4cn(CCC(=O)NO)nn4)cc3)[C@@H]2O)[C@@](C)(O)C[C@H](C)CN(C)[C@@H](C)[C@H](O)[C@@]1(C)O	2170	> 10000	> 10000	–	–	–	–
CC[C@@H]1OC(=O)[C@@H](C)[C@H](O[C@@H]2C[C@](C)(OC)[C@@](O)(CN(C)C)[C@@H](C)O2)[C@H](C)[C@H](O[C@@H]2O[C@H](C)C[C@H](N(C)Cc3ccc(-c4cn(CCCCCC(=O)NO)nn4)cc3)[C@H]2O)[C@@](C)(OC)C[C@H](C)C(=O)[C@@H](C)[C@@H](O)[C@@]1(C)O	32.9	3200	201	–	–	–	–
CC[C@H]1OC(=O)[C@H](C)C(=O)[C@H](C)[C@@H](O[C@@H]2O[C@H](C)C[C@H](N(C)Cc3ccccc3-c3cn(CCCCCCC(=O)NO)nn3)[C@H]2O)[C@@](C)(OC)C[C@@H](C)C2=NCCN3C(=O)O[C@@]1(C)[C@H]3[C@H]2C	75.4	2450	> 10000	Not Active	Not Active	–	–
CC[C@@H]1OC(=O)[C@H](C)[C@@H](O[C@@H]2C[C@](C)(OC)[C@H](O)[C@@H](C)O2)[C@@H](C)[C@@H](O[C@@H]2O[C@H](C)C[C@H](N(C)Cc3cccc(-c4cn(CCCCCC(=O)NO)nn4)c3)[C@H]2O)[C@](C)(O)C[C@@H](C)CN(C)[C@H](C)[C@@H](O)[C@]1(C)O	43.8	604	109	–	–	–	–
CC[C@H]1OC(=O)[C@H](C)[C@@H](O[C@@H]2C[C@](C)(OC)[C@@](O)(CN(C)Cc3ccc(-c4cn(CCCCCC(=O)NO)nn4)cc3)[C@@H](C)O2)[C@@H](C)[C@@H](O[C@H]2O[C@@H](C)C[C@@H](N(C)C)[C@@H]2O)[C@](C)(OC)C[C@@H](C)C(=O)[C@H](C)[C@H](O)[C@]1(C)O	5.89	985	652	–	–	785	50.7
CC[C@H]1OC(=O)[C@@H](C)[C@H](O[C@H]2C[C@@](C)(OC)[C@@H](O)[C@H](C)O2)[C@H](C)[C@H](O[C@H]2O[C@@H](C)C[C@@H](N(C)Cc3ccc(-c4cn(CCCC(=O)NO)nn4)cc3)[C@@H]2O)[C@@](C)(O)C[C@H](C)CN(C)[C@@H](C)[C@H](O)[C@@]1(C)O	106	> 10000	> 10000	Not Active	Not Active	–	–
CC[C@H]1OC(=O)[C@@H](C)[C@H](O[C@H]2C[C@@](C)(OC)[C@](O)(CN(C)Cc3ccc(-c4cn(CCCCC(=O)NO)nn4)cc3)[C@H](C)O2)[C@H](C)[C@H](O[C@H]2O[C@@H](C)C[C@@H](N(C)C)[C@@H]2O)[C@@](C)(O)C[C@H](C)CN(C)[C@@H](C)[C@H](O)[C@@]1(C)O	95.3	709	531	–	–	–	–
CC[C@@H]1OC(=O)[C@@H](C)[C@H](O[C@H]2C[C@@](C)(OC)[C@@H](O)[C@H](C)O2)[C@@H](C)[C@H](O[C@H]2O[C@@H](C)C[C@@H](N(C)C)[C@@H]2O)[C@](C)(O)C[C@H](C)CN(Cc2ccc(-c3cn(CCCCC(=O)NO)nn3)cc2)[C@H](C)[C@H](O)[C@@]1(C)O	24.5	> 10000	2550	Not Active	Not Active	–	–

The remaining molecules from weak to strong by IC50 [1], led by results:

IC50 [1] [nM]	IC50 [2] [nM]	IC50 [4] [nM]	SMILES	IC50 [3]	IC50 [5]	IC50 [6] [nM]	Imax [7] [%]
1230	> 10000	> 10000	CC[C@H]1OC(=O)[C@H](C)[C@@H](O[C@@H]2C[C@](C)(OC)[C@H](O)[C@@H](C)O2)[C@H](C)[C@@H](O[C@@H]2O[C@H](C)C[C@H](N(C)C)[C@H]2O)[C@@](C)(O)C[C@@H](C)CN(Cc2ccc(-c3cn(CCC(=O)NO)nn3)cc2)[C@@H](C)[C@@H](O)[C@]1(C)O	–	–	–	–
194	2240	> 10000	CC[C@H]1OC(=O)[C@H](C)C(=O)[C@H](C)[C@@H](O[C@@H]2O[C@H](C)C[C@H](N(C)Cc3ccc(-c4cn(CCCC(=O)NO)nn4)cc3)[C@H]2O)[C@@](C)(OC)C[C@@H](C)C2=NCCN3C(=O)O[C@@]1(C)[C@H]3[C@H]2C	–	–	–	–
181	1180	> 10000	CC[C@@H]1OC(=O)[C@H](C)[C@@H](O[C@@H]2C[C@](C)(OC)[C@@](O)(CN(C)Cc3ccc(-c4cn(CCCC(=O)NO)nn4)cc3)[C@@H](C)O2)[C@@H](C)[C@@H](O[C@@H]2O[C@H](C)C[C@H](N(C)C)[C@H]2O)[C@](C)(O)C[C@@H](C)CN(C)[C@H](C)[C@@H](O)[C@]1(C)O	–	–	–	–
77.2	3210	269	CC[C@H]1OC(=O)[C@H](C)C(=O)[C@H](C)[C@@H](O[C@@H]2O[C@H](C)C[C@H](N(C)Cc3ccc(-c4cn(CCCCC(=O)NO)nn4)cc3)[C@H]2O)[C@@](C)(OC)C[C@@H](C)C2=NCCN3C(=O)O[C@@]1(C)[C@H]3[C@H]2C	–	–	–	–
31.3	817	50.4	CC[C@H]1OC(=O)[C@@H](C)[C@H](O[C@H]2C[C@@](C)(OC)[C@](O)(CN(C)Cc3ccc(-c4cn(CCCCCCC(=O)NO)nn4)cc3)[C@H](C)O2)[C@H](C)[C@H](O[C@H]2O[C@@H](C)C[C@@H](N(C)C)[C@@H]2O)[C@@](C)(O)C[C@H](C)CN(C)[C@@H](C)[C@H](O)[C@@]1(C)O	Not Active	Not Active	–	–
14.3	604	316	CC[C@H]1OC(=O)[C@@H](C)[C@H](O[C@H]2C[C@@](C)(OC)[C@@H](O)[C@H](C)O2)[C@H](C)[C@H](O[C@H]2O[C@@H](C)C[C@@H](N(C)Cc3ccc(-c4cn(CCCCCC(=O)NO)nn4)cc3)[C@@H]2O)[C@@](C)(O)C[C@H](C)CN(C)[C@@H](C)[C@H](O)[C@@]1(C)O (stereo in doubt)	–	–	–	–
10.3	2370	145	CC[C@H]1OC(=O)[C@H](C)[C@@H](O[C@@H]2C[C@](C)(OC)[C@H](O)[C@@H](C)O2)[C@H](C)[C@@H](O[C@@H]2O[C@H](C)C[C@H](N(C)C)[C@H]2O)[C@@](C)(O)C[C@@H](C)CN(Cc2ccc(-c3cn(CCCCCC(=O)NO)nn3)cc2)[C@@H](C)[C@@H](O)[C@]1(C)O	–	–	–	–
